# Assay results: ChEMBL document CHEMBL1142150, “Inhibitors of nonhousekeeping functions of the apicoplast defy delayed death in Plasmodium falciparum” (Antimicrob Agents Chemother, 2007)
# Active and inactive are the calls of the source. No cut-off for these calls is given here.
# Assays:
# Plasmodium falciparum [1] = assay: Reduced apicoplast DNA/nuclear DNA ratio in Plasmodium falciparum FCK2 at 25 uM after 72 hrs by competitive PCR; type: functional, organism-based
# Plasmodium falciparum [2] = assay: Inhibition of Plasmodium falciparum FCK2 growth as [3H]hypoxanthine uptake after 96 hrs; type: functional, organism-based
# In short: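 Ring-synchronized FCK2 at 2 to 3% hematocrit, 1 to 2% initial parasitemia, exposed to a range of inhibitor concentrations for the first 48 h only, in duplicate. [3H]hypoxanthine then added for a further 48 h, followed by harvest and scintillation counting. IC50/MIC90 from nonlinear fit of parasitemia relative to untreated (100%) against log concentration.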
# Plasmodium falciparum [3] = assay: Inhibition of Plasmodium falciparum FCK2 growth as [3H]hypoxanthine uptake after 48 hrs; type: functional, organism-based
# In short: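 Ring-synchronized FCK2 in human O+ erythrocytes, 2 to 3% hematocrit, 1 to 2% initial parasitemia. Cultured 48 h with [3H]hypoxanthine and a range of inhibitor concentrations, inhibitor refreshed in new medium every 24 h, in duplicate. Cells harvested onto glass fibre filters for scintillation counting. IC50/MIC90 from nonlinear fit of parasitemia relative to untreated (100%) against log concentration.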
# Plasmodium falciparum [4] = assay: Reduction in Plasmodium falciparum FCK2 in human blood cell culture after 96 hrs; type: functional; parameters: scale not given: the % may be the effect or the level left
# In short: (§1)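 Ring-stage synchronized FCK2 (2–3% hematocrit, 1–2% parasitemia) was treated with an inhibitor dilution series for the first 48 h only, in duplicate. [3H]hypoxanthine was then added for a further 48 h (96 h total) before filter harvest and scintillation counting. Percent parasitemia was set relative to untreated controls, and IC50/MIC90 were fitted by nonlinear regression against log concentration.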
# Plasmodium falciparum [5] = assay: Decrease in Plasmodium falciparum FCK2 in erythrocytes at 50 uM after 84 hrs; type: functional, organism-based
# In short: (§2)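 Ring-stage synchronized FCK2 in human O+ erythrocytes at 10% hematocrit and 3% starting parasitemia, with medium changed every 24 h. Inhibitor was present either throughout (96 h) or for the first 48 h only, in triplicate. Giemsa thin smears were read every 12 h, counting at least 10 fields of about 200 cells. Parasitemia is infected RBC over total RBC; parasites lacking an intact membrane or stained cytoplasm were scored dead.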
# Plasmodium falciparum [6] = assay: Reduction in Plasmodium falciparum FCK2 in human erythrocyte culture after 48 hrs; type: functional, organism-based
# In short: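 FCK2 synchronized with sorbitol, at ring stage, in O+ erythrocytes (2–3% hematocrit, 1–2% parasitemia). Cells were exposed to an inhibitor dilution series with [3H]hypoxanthine for 48 h, with fresh inhibitor every 24 h, in duplicate. Harvested onto glass-fiber filters for scintillation counting. Parasitemia was taken relative to untreated (100%), and IC50/MIC90 were fitted by nonlinear regression against log concentration.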
# Plasmodium falciparum [7] = assay: Reduced apicoplast DNA/nuclear DNA ratio in Plasmodium falciparum FCK2 at 100 nM after 72 hrs by competitive PCR; type: functional, organism-based
# Plasmodium falciparum [8] = assay: Reduced apicoplast genome copy number in Plasmodium falciparum FCK2 after 48 hrs; type: functional
# Plasmodium falciparum [9] = assay: Decrease in Plasmodium falciparum FCK2 in erythrocytes at 5 uM after 84 hrs; type: functional, organism-based; in short: as §2
# Plasmodium falciparum [10] = assay: Reduced apicoplast genome copy number in Plasmodium falciparum FCK2 after 96 hrs; type: functional
# Plasmodium falciparum [11] = assay: Inhibition of fatty acid biosynthesis in Plasmodium falciparum FCK2 as [1,2-14C]acetate uptake during first asexual cycle at 10 uM after 24 hrs; type: functional, organism-based
# Plasmodium falciparum [12] = assay: Reduced apicoplast DNA/nuclear DNA ratio in Plasmodium falciparum FCK2 at 10 uM after 72 hrs by competitive PCR; type: functional
# Plasmodium falciparum [13] = assay: Reduced apicoplast DNA/nuclear DNA ratio in Plasmodium falciparum FCK2 at 500 uM after 72 hrs by competitive PCR; type: functional, organism-based
# Plasmodium falciparum [14] = assay: Inhibition of Plasmodium falciparum FCK2 second cycle growth in erythrocytes at 48 hrs; type: functional, organism-based; in short: as §1
# Plasmodium falciparum [15] = assay: Reduced apicoplast DNA/nuclear DNA ratio in Plasmodium falciparum FCK2 at 1 mM after 72 hrs by competitive PCR; type: functional, organism-based
# In short: (§3)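 FCK2 cultures were treated for 72 h, then saponin-lysed, and genomic DNA was kit-purified. Competitive PCR for eftu (apicoplast) and fabI (nuclear) used deletion-mutant plasmid standards diluted in calf thymus DNA, run for 25 cycles at 95/50/72°C. Products were quantified by ethidium-stained gel densitometry, and copy number was taken at equal band intensity. Groups were compared by two-tailed Student t test.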
# Plasmodium falciparum [16] = assay: Reduced apicoplast DNA/nuclear DNA ratio in Plasmodium falciparum FCK2 at 100 uM after 72 hrs by competitive PCR; type: functional; in short: as §3
# Plasmodium falciparum [17] = assay: Inhibition of fatty acid biosynthesis in Plasmodium falciparum FCK2 as decreased [1,2-14C]acetate uptake at 10 uM after 2 hrs; type: functional, organism-based
Structure (SMILES),IC50 (Plasmodium falciparum [2]) [µM],MIC90 (Plasmodium falciparum [2]) [µM],IC50 (Plasmodium falciparum [3]) [µM],MIC90 (Plasmodium falciparum [3]) [µM],also measured
Oc1ccc(Cl)cc1Oc1ccc(Cl)c2cccnc12,–,–,–,–,Activity (Plasmodium falciparum [1]): inactive
O=C(O)c1cc(Oc2ccc(C(F)(F)F)cc2Cl)ccc1[N+](=O)[O-] [ACIFLUORFEN],457,692,525,871,–
C/C=C/C/C=C/CCC(=O)[C@H]1O[C@H]1C(N)=O [CERULENIN],16.9,52.3,15.1,64.9,–
O=C(N[C@H](CO)[C@H](O)c1ccc([N+](=O)[O-])cc1)C(Cl)Cl [CHLORAMPHENICOL],11.2,190,417,1020,Activity (Plasmodium falciparum [4]): 10%; Activity (Plasmodium falciparum [5]): inactive; Activity (Plasmodium falciparum [6]): inactive
CCN(CC)CCCC(C)Nc1ccnc2cc(Cl)ccc12 (stereo unspecified) [CHLOROQUINE],–,0.011,–,0.011,Activity (Plasmodium falciparum [7]): inactive
CCC[C@@H]1C[C@@H](C(=O)N[C@@H]([C@H]2O[C@H](SC)[C@H](O)[C@@H](O)[C@H]2O)[C@H](C)Cl)N(C)C1 [CLINDAMYCIN],0.0013,6,288,537,Activity (Plasmodium falciparum [8]): 0.65; Activity (Plasmodium falciparum [4]): 10%; Activity (Plasmodium falciparum [6]): inactive; Activity (Plasmodium falciparum [9]): inactive; Activity (Plasmodium falciparum [10]): 0.42; Activity (Plasmodium falciparum [11]): inactive; Activity (Plasmodium falciparum [12]): 0.4
C[C@@H]1C[C@@H]([C@H](O)CC2CC(=O)NC(=O)C2)C(=O)[C@@H](C)C1 [CYCLOHEXIMIDE],0.1,0.48,0.15,0.73,Activity (Plasmodium falciparum [7]): inactive
CC(Oc1ccc(Oc2ccc(C(F)(F)F)cn2)cc1)C(=O)O (stereo unspecified) [FLUAZIFOP],1480,5750,1550,6920,–
CC(Oc1ccc(Oc2ncc(C(F)(F)F)cc2Cl)cc1)C(=O)O (stereo unspecified) [HALOXYFOP],97.7,346,107,346,Activity (Plasmodium falciparum [13]): inactive
CC(Oc1ccc(Oc2cnc3cc(Cl)ccc3n2)cc1)C(=O)O (stereo unspecified) [QUIZALOFOP],676,1950,575,3090,–
C[C@@H]1C[C@H]2O[C@@H]2/C=C\C=C\C(=O)Cc2c(Cl)c(O)cc(O)c2C(=O)O1 [RADICICOL],5.6,60.2,7.2,46.8,–
CO[C@H]1/C=C/O[C@@]2(C)Oc3c(C)c(O)c4c(O)c(c(/C=N/N5CCN(C)CC5)c(O)c4c3C2=O)NC(=O)/C(C)=C\C=C\[C@H](C)[C@H](O)[C@@H](C)[C@@H](O)[C@@H](C)[C@H](OC(C)=O)[C@@H]1C [RIFAMPIN],0.19,2,4.2,110,Activity (Plasmodium falciparum [4]): 10%; Activity (Plasmodium falciparum [6]): inactive; Activity (Plasmodium falciparum [9]): Active; Activity (Plasmodium falciparum [14]): Active
CC(=O)CC(=O)CCC(=O)O [SUCCINYLACETONE],17400,51300,17800,58900,Activity (Plasmodium falciparum [15]): inactive
CN(C)[C@@H]1C(O)=C(C(N)=O)C(=O)[C@@]2(O)C(O)=C3C(=O)c4c(O)cccc4[C@@](C)(O)[C@H]3C[C@@H]12 [TETRACYCLINE],2.19,26.9,135,562,Activity (Plasmodium falciparum [4]): 10%; Activity (Plasmodium falciparum [16]): 0.1; Activity (Plasmodium falciparum [5]): Active; Activity (Plasmodium falciparum [6]): inactive; Activity (Plasmodium falciparum [14]): Active
Oc1cc(Cl)ccc1Oc1ccc(Cl)cc1Cl [TRICLOSAN],1.2,10.2,1.1,15.8,Activity (Plasmodium falciparum [8]): inactive; Activity (Plasmodium falciparum [10]): inactive; Activity (Plasmodium falciparum [17]): Active
